For 97 compounds, cytotoxicity results are on record in ChEMBL document CHEMBL4513216, “Probing the Open Global Health Chemical Diversity Library for Multistage-Active Starting Points for Next-Generation Antimalarials” (ACS Infect Dis, 2020).

Structures are written as SMILES.

The nature of the data set: Toxicity liver stage against HepG2, at 10uM. Particulars: human, HepG2-A16-CD81EGFP cells; read-out: INHIBITION
It is filed as cell-based. Set-up: test concentration 10 uM, cell line HepG2-A16-CD81EGFP. A digest of the protocol:
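Uninfected HepG2-A16-CD81EGFP cells, 3 × 10^3 per well, 1536-well, plated on prespotted compound at 10 μM final, parasite-free screening media added to match infected plates; puromycin 10 μM positive, DMSO 0.5% negative; run in parallel with 48 h PbLuc assay at 37 °C, 5% CO2; viability by CellTiter-Glo luminescence, normalized to controls.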
For the compound `CS(=O)(=O)c1ccc(-c2ccccc2C(=O)O)cc1`, the cytotoxicity at 10 µM was 0.238%.

`COCC(=O)Nc1cnc(N2CCCC2)nc1`: the cytotoxicity at 10 µM was -5.93%.

For the compound `COc1cccc2sc(N(C)CC(=O)NCc3nc(C)no3)nc12`, the cytotoxicity at 10 µM was -1.53%.

`Cn1c2c(c(=O)n1C)CN(C(=O)c1ccco1)CCC2`: the cytotoxicity at 10 µM is 10.5%.

As for `FC1(F)CCN(c2ccccc2)CC12CCN(c1ncccn1)C2` (configuration not stated), the cytotoxicity at 10 µM stood at 3.71%.

With `CCc1ncnc2c1CCN(c1ncc(F)cn1)CC2`, the cytotoxicity at 10 µM came to 7.86%.

For the compound `Cc1ccc(N2CCc3sc(C(=O)NCCN4CCCC4)cc32)nn1`, the cytotoxicity at 10 µM is -2.19%.

Turning to `COCC(=O)N1CCCn2c(CN3CCCC3=O)nnc2C1`, the cytotoxicity at 10 µM is -123%.

As for `NC(=O)CSc1nnc2n1N=CN(c1ccccc1F)C2`, the cytotoxicity at 10 µM is -3.78%.

Regarding `COc1cccc(-c2nc(C)c(C(=O)N[C@@H](C)C(=O)O)s2)c1`, the cytotoxicity at 10 µM worked out at 6.51%.

Turning to `CNC(=O)c1cc2c(nc1NC(C)C)CCN(C(=O)NC(C)C)CC2`, the cytotoxicity at 10 µM was -0.0714%.

Take `Cc1nnn2c1COCC(CNC(=O)c1ccc3[nH]ccc3c1)C2` (configuration not stated): the cytotoxicity at 10 µM was -10.7%.

For the compound `CC(C)=CCCC(C)(O)c1cc(C(N)=O)no1` (configuration not stated), the cytotoxicity at 10 µM was determined as 3.56%.

On to `CCN1CCN(c2nc(C(C)C)nc3c(C)nn(CC)c23)CC1`, for which the cytotoxicity at 10 µM was -12.6%.

Regarding `c1cnc(Nc2ccc(C3CCCCN3)cn2)cn1` (configuration not stated), the cytotoxicity at 10 µM stood at 1.24%.

In the case of `CCN1CCCC(NC(=O)CCn2c(C(F)F)cc3cccnc32)C1` (configuration not stated), the cytotoxicity at 10 µM is -0.212%.

For `Cc1nc(Nc2nnc(C)s2)cc(C2CCCN2C(C)C)n1` (configuration not stated), the cytotoxicity at 10 µM is -23.9%.

With `CC(=O)N1CCC(c2nc(C)cc(-c3ccccc3C(=O)O)n2)CC1`, the cytotoxicity at 10 µM is -28%.

Regarding `Cn1cc(NS(=O)(=O)CCOc2ccc(F)cc2)cn1`, the cytotoxicity at 10 µM was -0.77%.

Consider `Cc1cccc(C2CCCCCN2C(=O)c2cn(CC(N)=O)nn2)c1` (configuration not stated), for which the cytotoxicity at 10 µM came to 1.51%.

With `O=C(CCc1nnc(-c2ccccc2)o1)N1CCCC1c1ccc[nH]1` (configuration not stated), the cytotoxicity at 10 µM was -3.33%.

For `O=S(=O)(c1cncc(F)c1)N1CCC2(CCOC2)C1` (configuration not stated), the cytotoxicity at 10 µM is -0.872%.

With `CNC(=O)c1cccc(CNC2CCCSc3ccccc32)c1` (configuration not stated), the cytotoxicity at 10 µM was -2.64%.

As for `CC(=O)NCc1ccc(S(=O)(=O)NC(=O)c2ccc3c(c2)CCO3)s1`, the cytotoxicity at 10 µM was 16.1%.

Turning to `CC(O)CCN(C)S(=O)(=O)Cc1ccc(Cl)c(Cl)c1` (configuration not stated), the cytotoxicity at 10 µM worked out at 3.92%.

Turning to `Cc1ccc2c(c1)N(C(=O)c1nccnc1N)CC(C)O2` (configuration not stated), the cytotoxicity at 10 µM is -1.65%.

As for `Cc1nccc(CNC(=O)NCCC(=O)N2CCCc3ccccc32)n1`, the cytotoxicity at 10 µM is -0.457%.

Take `CCCC(C)N(C)Cc1nnc(-c2ccc(Br)s2)o1` (configuration not stated): the cytotoxicity at 10 µM is -1.16%.

On to `CC(C)Oc1ccccc1C(=O)NC1CC(=O)N(CC(F)(F)F)C1` (configuration not stated), for which the cytotoxicity at 10 µM was 4.37%.

As to `Cc1cc(C)c2nc(C3CC3)cc(C(=O)N3CCCC3C(N)=O)c2c1` (configuration not stated), the cytotoxicity at 10 µM is -1.11%.

On to `CC(NC(=O)CCn1cccn1)c1cn(-c2ccccc2)nn1` (configuration not stated), for which the cytotoxicity at 10 µM was found to be 0.554%.

Regarding `O=C(CCNC(=O)NC1CC1)NCc1ccccc1`, the cytotoxicity at 10 µM stood at 8.12%.

For `CNS(=O)(=O)c1cccc(CNc2ccc(C#N)cn2)c1`, the cytotoxicity at 10 µM is -4.36%.

As for `O=C1CCN(C(=O)C2(c3ccc(F)cc3)CCCCC2)CCN1`, the cytotoxicity at 10 µM is -7.4%.

For `CCS(=O)(=O)N1CCC(Nc2ccc(C#N)cc2F)CC1`, the cytotoxicity at 10 µM was determined as 5.65%.

On to `CN(CCC#N)C(=O)CSc1cc(F)ccc1F`, for which the cytotoxicity at 10 µM was found to be 13.2%.

In the case of `O=C(c1ccn(-c2ccccc2Cl)n1)N1CCCSCC1`, the cytotoxicity at 10 µM turned out to be 4.22%.

With `COc1ccc(NC(=O)c2ccoc2C)c(N2CCN(C(C)=O)CC2)n1`, the cytotoxicity at 10 µM was -9.09%.

For `Cc1nc(C(=O)N(C)CC(=O)N(C)C)nn1-c1ccccc1C(C)C`, the cytotoxicity at 10 µM was -6.5%.

As for `Cc1nc2n(n1)CC(NCc1ccnc(-c3ccccc3)n1)CC2` (configuration not stated), the cytotoxicity at 10 µM was -0.898%.

`O=C(Cc1ccc2c(c1)OCO2)N1CCCN(c2nccs2)CC1`: the cytotoxicity at 10 µM was -11.9%.

As to `Cc1cc(NC(=O)CNc2cccc(C(=O)N3CCCC(O)C3)c2)no1` (configuration not stated), the cytotoxicity at 10 µM is -2.21%.

`O=C(NC1CCN(C2CC2)CC1)c1[nH]nc(C2CC2)c1Cl`: the cytotoxicity at 10 µM is 2.64%.

As for `CC(NCC1CCN(CCO)CC1)c1cccnc1` (configuration not stated), the cytotoxicity at 10 µM was -5.6%.

Turning to `O=C(NCCCO)Nc1cccc(C[S+]([O-])c2ccccc2)c1` (configuration not stated), the cytotoxicity at 10 µM was found to be 0.0964%.

With `CC(C)n1nc2c(cc1=O)CN(Cc1ccc(-n3cccn3)cc1)CC2`, the cytotoxicity at 10 µM is -145%.

As to `O=C(CNC(=O)c1cnc2ccccc2c1O)NCCCn1ccnc1`, the cytotoxicity at 10 µM is -5.28%.

As for `CCOc1cccc(CNC(=O)c2cnn(CC)c2C(F)(F)F)c1`, the cytotoxicity at 10 µM is 11.7%.

Regarding `CN(C)c1cc(CNC(=O)NCC2(C)CCCS2)ccn1` (configuration not stated), the cytotoxicity at 10 µM amounted to 6.64%.

Consider `c1cncc(-c2ccnn2CN2CCC3(CC2)OCCO3)c1`, for which the cytotoxicity at 10 µM was 8.19%.

In the case of `CC(NC(=O)NCCc1nc(C(F)(F)F)cs1)C(=O)N(C)C` (configuration not stated), the cytotoxicity at 10 µM came out at 5.04%.

Consider `COc1cccc(Cc2nnc(SC3CCOC3=O)o2)c1` (configuration not stated), for which the cytotoxicity at 10 µM was found to be 12.9%.

Consider `COCCNC(=O)c1ccc(C)c(-n2cccc2)c1`, for which the cytotoxicity at 10 µM was -3.06%.

Consider `OCc1csc(N2CCCC(CO)(Cc3cccc(Cl)c3)C2)n1` (configuration not stated), for which the cytotoxicity at 10 µM turned out to be 8.87%.

As for `CSCCC(=O)N1C[C@H](Nc2ccnc(C)n2)[C@@H](C(C)C)C1`, the cytotoxicity at 10 µM is -1.13%.

For the compound `O=C(c1ccc2nccn2c1)N(CCO)Cc1ccccc1F`, the cytotoxicity at 10 µM came out at 5.27%.

Turning to `O=C(O)C1(Oc2cccc(F)c2)CCN(C2CCOCC2)CC1`, the cytotoxicity at 10 µM was -7.16%.

Consider `CCCN1CCN(C(=O)c2ccc3ccccc3n2)[C@H]2CS(=O)(=O)C[C@H]21`, for which the cytotoxicity at 10 µM was -3.31%.

Turning to `Cc1ccc2[nH]c(=O)c(CN(C)Cc3cc(C4CC4)[nH]n3)cc2c1`, the cytotoxicity at 10 µM was -3.07%.

As to `CN(C)CCC1CN(C(=O)c2cccc3c2OCC3)CCO1` (configuration not stated), the cytotoxicity at 10 µM is 2.13%.

Take `Cc1nnc(NC(=O)N2CCN(Cc3ccc(F)cc3)C(=O)C2)s1`: the cytotoxicity at 10 µM is -0.392%.

As for `Cc1c(Cl)c(C(=O)N2C[C@@H](C(=O)O)[C@H](c3cccnc3)C2)nn1C`, the cytotoxicity at 10 µM stood at 6.21%.

As to `c1ccc(-c2cc(CN3CCCCCC3c3ccco3)on2)nc1` (configuration not stated), the cytotoxicity at 10 µM was -6.19%.

On to `COc1cc(NC2CCN(C3CCS(=O)(=O)CC3)CC2)ncn1`, for which the cytotoxicity at 10 µM was determined as 1.64%.

In the case of `CNC(=O)[C@@H]1C[C@@H](N)CN1C(=O)CCSCc1ccccc1`, the cytotoxicity at 10 µM worked out at 6.7%.

Turning to `Cc1cnc(NCCCN2CCc3ccccc32)nc1`, the cytotoxicity at 10 µM worked out at 2.24%.

For `N#Cc1ccc(C(=O)N2CCC3(CC2)C(=O)Nc2ccccc23)cn1`, the cytotoxicity at 10 µM was determined as 13.5%.

`Cc1nc2c(c(N3CC=CC3)n1)CCN(Cc1ccoc1)CC2`: the cytotoxicity at 10 µM is -6.51%.

In the case of `CC(C)n1ccnc1C1CCN(Cc2ccc(Cl)s2)CC1`, the cytotoxicity at 10 µM was -7.09%.

With `Cc1c[nH]c(CN(C)C(=O)C2CC(=O)N(Cc3ccncc3)C2)n1` (configuration not stated), the cytotoxicity at 10 µM is 16.7%.

As to `CC(C)c1ccc(-c2nonc2N)cc1`, the cytotoxicity at 10 µM was -3.25%.

As to `CC(C)CN(C)Cc1nc2c(cnn2C)c(=O)[nH]1`, the cytotoxicity at 10 µM was -12.3%.

For `CC(C)c1nnc(NC(=O)NC2CCN(Cc3ccccc3)C2)s1` (configuration not stated), the cytotoxicity at 10 µM is -11.2%.

Take `NC(=O)Cn1cc(NC(=O)N2CCSCC2)cn1`: the cytotoxicity at 10 µM is -9.95%.

For `CNc1nc(CNC(=O)Nc2cccc(Cl)c2Cl)cs1`, the cytotoxicity at 10 µM was -15.8%.

`Cn1ccnc1CN1CCN(Cc2noc(C3CC3)n2)CC1`: the cytotoxicity at 10 µM is -1.85%.

On to `CC(=O)NCCNC(=O)CN1CCCCC1Cn1cncn1` (configuration not stated), for which the cytotoxicity at 10 µM was found to be 2.7%.

As for `CN(C)S(=O)(=O)CCCN1CCCC1c1noc(C2CC2)n1` (configuration not stated), the cytotoxicity at 10 µM is -10.3%.

In the case of `Brc1cccc(-c2nnc(CNCCn3cccn3)o2)c1`, the cytotoxicity at 10 µM was -9.59%.

As to `OC(CNCCn1cccn1)c1cccc(F)c1` (configuration not stated), the cytotoxicity at 10 µM is -4.41%.

As for `Cc1nc(C)n(CC2CN(CCOc3ccccc3C#N)CCO2)n1` (configuration not stated), the cytotoxicity at 10 µM was -7.45%.

Regarding `Cc1nccn1C1CCCN(C(=O)c2cc(Cl)c3c(c2)OCO3)C1` (configuration not stated), the cytotoxicity at 10 µM was -2.78%.

Regarding `CC(C)NC(=O)C1CCN(c2snc3ccccc23)CC1`, the cytotoxicity at 10 µM was -8.18%.

As for `CC1COCCN1Cc1nc(-c2cccc(Br)c2)no1` (configuration not stated), the cytotoxicity at 10 µM was -3.04%.

On to `O=C(c1ccc(O)cc1)N1C[C@@H]2OCCN(c3ncccn3)[C@@H]2C1`, for which the cytotoxicity at 10 µM came to 6.72%.

Take `Cc1noc(C)c1CN1CCn2cc(CN3CCCC3)nc2C1`: the cytotoxicity at 10 µM worked out at 5.37%.

`CN(C)C(=O)N1CC2(CCNCC2)c2cc(F)ccc21`: the cytotoxicity at 10 µM is -79.9%.

In the case of `O=C(O)c1cc2c(nc1N1CCCC1)CCN(C1CCOCC1)CC2`, the cytotoxicity at 10 µM amounted to 3.02%.

As to `CC(C)CN1C[C@H]2CCN(c3ncccn3)CC[C@H]2S1(=O)=O`, the cytotoxicity at 10 µM is -11.2%.

In the case of `O=C(NC1CC1)[C@H]1C[C@H]2OCC[C@H]2N(Cc2ccc(F)cc2)C1`, the cytotoxicity at 10 µM was 3.62%.

`COCC1CC2(CCNCC2)CN1Cc1csc(C)n1` (configuration not stated): the cytotoxicity at 10 µM turned out to be 5.77%.

Regarding `CO[C@@H]1CCN(C(=O)c2ccccn2)[C@H]1Cc1ccccc1`, the cytotoxicity at 10 µM was 4.89%.

For `Cc1ccc(CN2C[C@@H]3CCCO[C@@H]3[C@H](N(C)Cc3ccco3)C2)s1`, the cytotoxicity at 10 µM was determined as 3.88%.

With `c1cc(CN2CCO[C@@H]3CNC[C@@H]32)cs1`, the cytotoxicity at 10 µM was 9.22%.

As to `CC(C)CCn1c(=O)[nH]c2cn(-c3ccc(F)cc3)c(=O)n21`, the cytotoxicity at 10 µM was 2.97%.

As to `O=C1[C@@H]2CC[C@@H](CN(C3CSCCSC3)C2)N1Cc1cscn1`, the cytotoxicity at 10 µM is -15.1%.

Consider `O=C1OCCN1CC(=O)N1C[C@@H]2CC[C@H]1CN(Cc1cscn1)C2`, for which the cytotoxicity at 10 µM was -5.41%.
